# Test results as given in ChEMBL document CHEMBL3271948, “Irreversible enzyme inhibitors. 200. Active-site-directed inhibitors of deoxycytidine kinase” (J Med Chem, 1977).
# pIC50: −log10 of the molar value. Activity calls are given as the source filed them. No cut-off for these calls is given here.
# Legend:
# Deoxycytidine kinase = Deoxycytidine kinase (Rattus norvegicus, UniProt P48769); assay: (§1) Irreversible inhibition of Walker 256 rat tumor deoxycytidine kinase by [3H]deoxycytidine binding assay; settings: read-out: I50
# Outline: (§2)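 Enzyme came from the 0–45% (NH4)2SO4 fraction of Walker 256 rat tumor, treated with 1 M HOAc. The assay contained [3H]deoxycytidine 0.025 mM, ATP 5 mM, MgCl2 5 mM and Tris pH 8.0 buffer 50 mM. Inhibitor was added in DMSO. Phosphorylated product was measured by adsorption to DEAE-cellulose filter disks. Inhibition was expressed as V0/V1, the uninhibited over the inhibited rate.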
# [1] = Maximum solubility of the compound; type: physicochemical
# [2] = molecular target: Deoxycytidine kinase (Rattus norvegicus) (UniProt P48769); assay: Irreversible inhibition of Walker 256 rat tumor deoxycytidine kinase assessed as ratio of V0/V1 by [3H]deoxycytidine binding assay; outline: as §2
# [3] = molecular target: Deoxycytidine kinase (Rattus norvegicus) (UniProt P48769); assay: as §1; outline: as §2
# Deoxycytidine kinase (Rattus norvegicus), sequence (P48769 whole entry): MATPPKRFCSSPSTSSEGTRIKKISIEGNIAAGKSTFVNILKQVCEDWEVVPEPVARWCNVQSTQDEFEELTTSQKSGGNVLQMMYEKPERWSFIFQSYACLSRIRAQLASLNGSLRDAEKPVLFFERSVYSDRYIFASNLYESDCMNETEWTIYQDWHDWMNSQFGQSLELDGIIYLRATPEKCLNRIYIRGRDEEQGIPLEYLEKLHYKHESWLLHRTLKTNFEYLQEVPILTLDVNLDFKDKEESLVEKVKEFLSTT
# Deoxycytidine kinase, sequence (P48769 whole entry): as above
Compound,pIC50 (Deoxycytidine kinase),solubility [1] [µM],Ratio [2],inhibition [3],IC [3] [mM]
CCCOc1nccc(N)n1,–,–,1,–,5
CCCCCNc1cc[nH]c(=O)n1,–,–,–,inactive,–
COCCOc1nccc(N)n1,–,–,1,–,5
Oc1nccc(Nc2ccccc2)n1,–,–,–,inactive,–
CC(C)CCn1ccc(N)nc1=O,2.30,–,2,–,5
CCCCNc1cc(N)nc(=O)[nH]1,–,–,–,inactive,–
Nc1cc[nH]c(=O)n1,–,–,1,–,10
CCCCCOc1nccc(N)n1,2.15,–,3.6,–,10
Nc1ccnc(Oc2ccc(Cl)cc2)n1,2.30,–,2,–,5
O=C(Nc1ccnc(=O)[nH]1)c1ccccc1,–,–,–,inactive,–
CC(=O)Nc1cc[nH]c(=O)n1,–,–,–,inactive,–
CCCCCSc1nccc(N)n1,2.59,–,2,–,2.6
CCCCCCCCOc1nccc(N)n1,3.00,250,1.5,–,–
Nc1nc(=O)[nH]cc1-c1ccc(Cl)c(Cl)c1,–,–,–,inactive,–

# Next, values leading:
pIC50 (Deoxycytidine kinase),solubility [1] [µM],Ratio [2],inhibition [3],IC [3] [mM],Compound
1.92,2500,1.4,–,–,Nc1ccn(Cc2ccccc2)c(=O)n1
2.82,500,1.4,–,–,Nc1ccn(-c2cccc3ccccc23)c(=O)n1
–,–,–,inactive,–,O=c1nc(NCc2ccccc2)cc[nH]1
–,–,–,inactive,–,Nc1cc(NCc2ccccc2)[nH]c(=O)n1
2.70,1000,1.5,–,–,Nc1ccnc(SCCCOc2ccccc2)n1
–,–,–,inactive,–,CS(=O)(=O)c1nc(N)cc(OCc2ccccc2)n1
3.00,1000,2,–,–,Nc1ccnc(SCc2ccc(Cl)cc2)n1
3.00,500,1.5,–,–,Nc1ccnc(SCCCCc2ccccc2)n1
–,–,–,inactive,–,COc1ccc(-c2c[nH]c(=O)nc2N)cc1
1.92,–,1.4,–,5,CCCn1ccc(N)nc1=O
–,–,–,inactive,–,Nc1cc(OCc2ccccc2)ncn1
–,–,–,inactive,–,Nc1cc(Nc2ccccc2)[nH]c(=O)n1
3.30,500,2,–,–,Nc1ccnc(Sc2ccc3ccccc3c2)n1
2.60,–,2,–,2.5,Nc1ccn(CCCOc2ccccc2)c(=O)n1
–,–,–,inactive,–,CSc1nc(N)cc(OCc2ccccc2)n1
2.22,–,1.8,–,5,Nc1ccn(CCOc2ccccc2)c(=O)n1
2.55,–,2.8,–,4,Nc1ccnc(SCc2ccccc2)n1
–,–,–,inactive,–,Nc1cc(OCc2ccccc2)[nH]c(=O)n1
3.00,1000,2,–,–,Nc1ccn(CCCCc2ccccc2)c(=O)n1
2.22,–,2.4,–,7.5,Nc1ccnc(OCc2ccccc2)n1
